Measured values pooled from the literature.
Protocols differ between the studies behind these lines.
Organism: Acinetobacter baumannii
Effect on: microbial growth

SMILES	technique	strain	time	setting	MIC
CCCCCCC/C=C/C(=O)N1C(=O)/C(=C(/C)O)C(=O)C1CO (stereo not drawn)		ATCC19606			> 200 µg/mL
CN(C)[C@@H]1C(O)=C(C(N)=O)C(=O)[C@@]2(O)C(O)=C3C(=O)c4c(cc5ccc(CN6CC(F)(F)C6)cc5c4O)C[C@H]3C[C@@H]12	broth dilution	ATCC19606			32 µg/mL
NC[C@@H]1O[C@H](O[C@H]2[C@@H](O)[C@H](O[C@@H]3[C@@H](O)[C@H](N)C[C@H](N)[C@H]3O[C@H]3O[C@H](CO)[C@@H](O)[C@H](O)[C@H]3N)O[C@@H]2CO)[C@H](N)[C@@H](O)[C@@H]1O					2 to 4 µg/mL
CCCCCCC/C=C/C(=O)N1C(=O)/C(=C(\O)c2ccncc2)C(=O)C1CC(C)C (stereo not drawn)		ATCC19606			> 200 µg/mL
O=C(O)c1ccc(-n2cc(/C=N/Nc3ccc(F)c(Cl)c3)c(-c3ccc4ccccc4c3)n2)cc1		ATCCBAA1605			25 µg/mL
CCCCC(=O)N1C(=O)/C(=C(/C)O)C(=O)C1CC(C)C (stereo not drawn)		ATCC19606			> 200 µg/mL
O=C(O)c1ccc(-n2cc(/C=N/Nc3ccc(F)cc3)c(-c3ccc(F)cc3)n2)cc1		ATCCBAA1605			25 µg/mL
CCCCCCC/C=C/C(=O)N1CC(=O)/C(=C(\C)O)C1=O		ATCC19606			100 µg/mL
O=C(Cc1ccc(O)c(O)c1)NCCCCCCCC[P+](c1ccccc1)(c1ccccc1)c1ccccc1.[Br-]	broth dilution	ATCC19606	18 h		> 32 µg/mL
CCCCCCC/C=C/C(=O)N1C(=O)/C(=C(\O)c2ccc(O)cc2)C(=O)C1CC(C)C (stereo not drawn)		ATCC19606			> 200 µg/mL
C[C@@H](O)[C@H]1C(=O)N2C(C(=O)O)=C(S[C@@H]3CN[C@H](C(=O)N(C)C)C3)[C@H](C)[C@H]12	broth dilution	KCCM40203	16 h		2 µM
C[C@@H](O)[C@H]1C(=O)N2C(C(=O)O)=C(S[C@@H]3CN[C@H](C(=O)N(C)C)C3)[C@H](C)[C@H]12	broth dilution	ATCC19606			0.5 µg/mL
CN(C)CCCNc1nc(Cl)c2c(c1O)C(=O)C1=C(O)[C@]3(O)C(=O)C(C(N)=O)=C(O)[C@@H](N(C)C)[C@@H]3C[C@@H]1C2.Cl	broth dilution	ATCC19606			> 32 µg/mL
CN(C)c1cc(NC(=O)CNC(C)(C)C)c(O)c2c1C[C@H]1C[C@H]3[C@H](N(C)C)C(O)=C(C(N)=O)C(=O)[C@@]3(O)C(O)=C1C2=O		ATCC19606			1.2 µg/mL
O=C(Nc1ccc([N+](=O)[O-])cc1F)c1ccccc1O	broth dilution	BAA1605			> 64 µg/mL
CN(C)c1ccc(O)c2c1C[C@H]1C[C@H]3[C@H](N(C)C)C(O)=C(C(N)=O)C(=O)[C@@]3(O)C(O)=C1C2=O	broth dilution	ATCC19606			≤ 0.125 µg/mL
C/C(O)=C1\C(=O)C(CC(C)C)N(C(=O)CCCCCc2ccccc2)C1=O (stereo not drawn)		ATCC19606			> 200 µg/mL
N=C(N)c1ccc(OCc2ccccc2COc2ccc(C(=N)N)cc2)cc1	broth dilution	ATCC17978			> 200 µg/mL
CN[C@H](CC(C)C)C(=O)N[C@H]1C(=O)N[C@@H](CC(N)=O)C(=O)N[C@H]2C(=O)N[C@H]3C(=O)N[C@H](C(=O)N[C@H](C(=O)O)c4cc(O)cc(O)c4-c4cc3ccc4O)[C@H](O)c3ccc(c(Cl)c3)Oc3cc2cc(c3O[C@@H]2O[C@H](CO)[C@@H](O)[C@H](O)[C@H]2O[C@H]2C[C@](C)(N)[C@H](O)[C@H](C)O2)Oc2ccc(cc2Cl)[C@H]1O	broth dilution	BAA747			> 128 µM
N#Cc1ccc(N/N=C/c2cn(-c3ccc(C(=O)O)cc3)nc2-c2ccc(F)cc2)cc1		ATCCBAA1605			> 25 µg/mL

SMILES	technique	strain	time	setting	MIC
CNc1nc(Cl)c2c(c1O)C(=O)C1=C(O)[C@]3(O)C(=O)C(C(N)=O)=C(O)[C@@H](N(C)C)[C@@H]3C[C@@H]1C2.Cl.Cl.Cl	broth dilution	ATCC19606			0.031 µg/mL
NC1CCc2c1[nH]c1ccc(Cl)c(Cl)c21 (stereo not drawn)	broth dilution	ATCC19606			8 µg/mL
NC[C@H]1O[C@H](O[C@H]2[C@H](O)[C@@H](O[C@H]3O[C@H](CO)[C@@H](O)[C@H](N)[C@H]3O)[C@H](N)C[C@@H]2N)[C@H](N)C[C@@H]1O	broth dilution			clinical isolate	> 200 µM
NCC[C@H](O)C(=O)N[C@@H]1C[C@H](N)[C@@H](O[C@H]2O[C@H](CN)[C@@H](O)[C@H](O)[C@H]2O)[C@H](O)[C@H]1O[C@H]1O[C@H](CO)[C@@H](O)[C@H](N)[C@H]1O					2 µg/mL
CNc1cccc2c(O)c3c(cc12)C[C@H]1C[C@H]2[C@H](N(C)C)C(O)=C(C(N)=O)C(=O)[C@@]2(O)C(O)=C1C3=O	broth dilution	ATCC19606			> 32 µg/mL
CC(C)Oc1c(NC(=O)c2ccc(NC(=O)[C@H](CC(N)=O)NC(=O)c3ccc(NC(=O)c4ccc(C#N)cn4)cc3)cc2)ccc(C(=O)Nc2ccc(C(=O)O)cc2)c1O		DSM30008			0.125 µg/mL
O=C(CCc1cc(O)c(O)c(O)c1)NCCCCCCCC[P+](c1ccccc1)(c1ccccc1)c1ccccc1.[Br-]	broth dilution	ATCC19606	18 h		> 32 µg/mL
CCCNc1nc(F)c2c(c1O)C(=O)C1=C(O)[C@]3(O)C(=O)C(C(N)=O)=C(O)[C@@H](N(C)C)[C@@H]3C[C@@H]1C2.Cl.Cl	broth dilution	ATCC19606			0.125 µg/mL
CN(C)c1ccc(-c2ccc3cc4c(c(O)c3c2)C(=O)C2=C(O)[C@]3(O)C(=O)C(C(N)=O)=C(O)[C@@H](N(C)C)[C@@H]3C[C@@H]2C4)cc1	broth dilution	ATCC19606			32 µg/mL
O=C(Nc1ccc2c(c1)OC(F)(F)O2)Nc1ccc(Cl)c(C(F)(F)F)c1		DSM30007			> 100 µM
N=C(N)c1ccc(OCc2cc(COc3ccc(C(=N)N)cc3)cc(-c3ccccc3)c2)cc1	broth dilution	ATCC17978			> 200 µg/mL
CN[C@H](CC(C)C)C(=O)N[C@H]1C(=O)N[C@@H](CC(N)=O)C(=O)N[C@H]2C(=O)N[C@H]3C(=O)N[C@H](C(=O)N[C@H](C(=O)O)c4cc(O)cc(O)c4-c4cc3ccc4O)[C@H](O)c3ccc(c(Cl)c3)Oc3cc2cc(c3O[C@@H]2O[C@H](CO)[C@@H](O)[C@H](O)[C@H]2O[C@H]2C[C@](C)(N)[C@H](O)[C@H](C)O2)Oc2ccc(cc2Cl)[C@H]1O	broth dilution	ATCC19606	18 h		> 32 µg/mL
CCCNc1nc(N(C)C)c2c(c1O)C(=O)C1=C(O)[C@]3(O)C(=O)C(C(N)=O)=C(O)[C@@H](N(C)C)[C@@H]3C[C@@H]1C2.Cl.Cl	broth dilution	ATCC19606			> 32 µg/mL
O=C(O)c1ccc(-n2cc(/C=N/Nc3cccc(F)c3)c(-c3ccc4ccccc4c3)n2)cc1		ATCCBAA1605			25 µg/mL
CC1(C)S[C@@H]2[C@H](NC(=O)C(C(=O)O)c3ccccc3)C(=O)N2[C@H]1C(=O)O (stereo partly drawn)	broth dilution			clinical isolate	> 200 µM
CN(C)[C@@H]1C(O)=C(C(N)=O)C(=O)[C@@]2(O)C(O)=C3C(=O)c4c(O)cncc4C[C@H]3C[C@@H]12.Cl.Cl	broth dilution	ATCC19606			2 µg/mL
O=C(Cc1cc(O)c(O)c(O)c1)NCCCCCCCC[P+](c1ccccc1)(c1ccccc1)c1ccccc1.[Br-]	broth dilution	ATCC19606	18 h		> 32 µg/mL
NCCCNC1CCCCc2c1[nH]c1ccc(Br)cc21 (stereo not drawn)	broth dilution	ATCC19606			32 µg/mL
N=C(N)c1ccc(OCCC(CCOc2ccc(C(=N)N)cc2)c2ccccc2)cc1 (stereo not drawn)	broth dilution	ATCC17978			> 200 µg/mL
